Assay outcomes as filed in PubChem BioAssay.
An excerpt weighted towards active compounds, which were near 2.9% of everything screened.
DENV2 CPE rescue = protects cells from dengue virus 2 cytopathic effect | DENV2-infected cells, cytopathic effect rescue, plate reader | CPE inhibition, % at 9.99 µM | 350,000 tested, 1.7% active | AID 651640; in the data active = CPE inhibition above about 20%, passing the limit was not always enough; inconclusive = no clear call, values can overlap the other calls; tested in BHK-21 cells;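 also: 0% = median of neutral control wells and 100% = median of positive control wells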
PGC1a acetyl inh = lowers PGC1a acetylation signal in U2OS cells; AlphaScreen anti-acetyl-lysine; with virally co-expressed GCN5 acetyltransferase; inhibition, % at 15.6 µM; 350,000 tested, 0.17% active; AID 651687;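 active = every replicate shows inhibition of at least 40%; inconclusive = mean inhibition at least 40% but some replicate below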;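 also: 0% = neutral control wells and 100% = positive control wells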
C2C12 statin = suppression of simvastatin myotoxicity; AID 602340; 330,000 tested, 0.78% active; rescue of ATP level, % at 7.49 µM; C2C12 myotubes + simvastatin, ATP luminescence, 48 h; scaled: DMSO 0, geranylgeraniol control 100;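 active = mean ATP rescue above about 67%, or every replicate alone reaching that limit, limit read from the data, passing the limit was not always enough; inconclusive = no clear call, values can overlap the other calls; inactive = mean under the limit and some replicate under it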;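 also: myotubes were challenged with 10 µM simvastatin during compound exposure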
SIRT5 block = sirtuin-5 (human) deacylase inhibition; 330,000 tested, 1.1% active; inhibition, % at 15 µM; Purified SirT5, succinyl-peptide AMC, trypsin-coupled fluorescence; in the data active = inhibition above about 15%; inconclusive = no clear call, values can overlap the other calls
Target sequence (Q9NXA8 whole entry, looked up): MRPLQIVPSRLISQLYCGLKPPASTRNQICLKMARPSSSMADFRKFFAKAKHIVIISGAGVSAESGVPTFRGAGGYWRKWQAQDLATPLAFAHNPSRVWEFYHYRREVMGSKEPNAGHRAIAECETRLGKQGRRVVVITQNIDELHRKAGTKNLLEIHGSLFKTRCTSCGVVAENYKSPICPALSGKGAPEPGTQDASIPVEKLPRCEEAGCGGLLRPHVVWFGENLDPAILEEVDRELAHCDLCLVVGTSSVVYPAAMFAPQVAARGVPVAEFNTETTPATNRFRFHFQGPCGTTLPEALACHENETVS
S100A4 MyoIIA = inhibitors of human S100A4 binding to myosin IIA peptide; inhibition, % at 10.7 µM; S100A4/TAMRA-MyoIIA peptide fluorescence polarization; 360,000 tested, 0.14% active; P26447;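 active = mean inhibition of at least 70% across replicates, with every replicate also reaching that level; inconclusive = mean inhibition reaches 70% but some replicates fall short; inactive = mean inhibition below 70%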
Target sequence (P26447 whole entry, looked up): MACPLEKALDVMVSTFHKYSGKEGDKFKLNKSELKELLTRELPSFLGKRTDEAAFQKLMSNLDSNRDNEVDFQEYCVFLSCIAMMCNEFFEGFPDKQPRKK
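Test system: S100A4 monomer protein; Medium: HEPES pH 7.2 with CaCl2, KCl, NaCl, DTT, Triton; Probe or stimulus: TAMRA-labelled myosin IIA heavy-chain peptide probe, 5 nM; Doses: one dose per compound; Times: polarization read 5 min after assay mix addition, stable 5–60 min; Benchmarks: neutral control DMSO, positive control TFP.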
* = called active by the depositor.

What do the screens show for `CN1c2ccc(Br)cc2[C@H]2[C@H](CCN2C(=O)CN2CCOCC2)[C@@H]1CO`?
DENV2 CPE rescue: 7.2; PGC1a acetyl inh: -5.7; C2C12 statin: -5.2; SIRT5 block: -1.6; S100A4 MyoIIA: -2.4

How did CO[C@@H]1CC[C@H]2CCOc3c(C#N)cccc3C(=O)N(C)C[C@@H](c3ccccc3)CC(=O)N(C)C[C@H]1O2 do in these assays?
DENV2 CPE rescue: 3.6; PGC1a acetyl inh: 4.6; C2C12 statin: -2.1; SIRT5 block: -0.1; S100A4 MyoIIA: 16.4

Results for CCCC(=O)Nc1ccc2c(c1)OC[C@H](C)NC[C@H](C)[C@H](OC)CN(C)C2=O ?
DENV2 CPE rescue: -1.2; PGC1a acetyl inh: 2.2; C2C12 statin: 12.1; SIRT5 block: 0.4; S100A4 MyoIIA: 100.9*

Results for Cc1ccc(S(=O)(=O)N[C@@H]2CC[C@@H](CCNC(=O)C3CCOCC3)O[C@@H]2CO)cc1 ?
DENV2 CPE rescue: 2.7; PGC1a acetyl inh: 5.3; C2C12 statin: 6.0; SIRT5 block: 4.4; S100A4 MyoIIA: 22.2

What do the screens show for `COc1ccc(S(=O)(=O)Nc2ccc3c(c2)CC(=O)N([C@H](C)CO)C[C@H](C)[C@H](CN(C)Cc2ccc(Oc4ccccc4)cc2)O3)cc1`?
DENV2 CPE rescue: 8.8; PGC1a acetyl inh: -5.0; C2C12 statin: 5.0; SIRT5 block: 11.7; S100A4 MyoIIA: -7.6

Results for COc1cnc(SCc2c(Cl)cccc2Cl)nc1Cl ?
DENV2 CPE rescue: 0.5; PGC1a acetyl inh: 11.0; C2C12 statin: 88.2*; SIRT5 block: 7.0; S100A4 MyoIIA: -1.8

How did COc1ccc(S(=O)(=O)Nc2ccc3c(c2)C(=O)N([C@@H](C)CO)C[C@H](C)[C@@H](CN(C)C(=O)Nc2ccccc2)OCCCC[C@@H](C)O3)cc1 do in these assays?
DENV2 CPE rescue: -3.5; PGC1a acetyl inh: -20.2

How did C[C@H](CO)N1C[C@H](C)[C@H](CN(C)Cc2ccc(Cl)c(Cl)c2)Oc2ccc(NS(=O)(=O)c3ccc(Cl)cc3)cc2CC1=O do in these assays?
DENV2 CPE rescue: -4.2; PGC1a acetyl inh: -2.8; C2C12 statin: -0.1; SIRT5 block: -2.9; S100A4 MyoIIA: -6.7

Results for COc1ccccc1NC(=O)N[C@H]1C=C[C@H](CC(=O)N2CCC(Cc3ccccc3)CC2)O[C@@H]1CO ?
DENV2 CPE rescue: -7.5; C2C12 statin: -8.8; SIRT5 block: -35.2; S100A4 MyoIIA: 103.5*

How did Cc1nnc(C)n1/N=C/c1c(O)ccc2ccccc12 do in these assays?
DENV2 CPE rescue: 2.5; PGC1a acetyl inh: 1.7; C2C12 statin: 1.6; SIRT5 block: -5.1; S100A4 MyoIIA: -2.7

What do the screens show for `CS(=O)(=O)N(CC(=O)NCc1ccco1)c1ccc(OCc2ccccc2)cc1`?
DENV2 CPE rescue: 5.1; PGC1a acetyl inh: -10.7; C2C12 statin: 123.1*; SIRT5 block: -6.1; S100A4 MyoIIA: -1.5

How did CC(=O)C1=C(C)NC(SCc2cccc([N+](=O)[O-])c2)=C(C#N)C1c1ccco1 (centres undefined) do in these assays?
PGC1a acetyl inh: 2.2; C2C12 statin: 143.4*

What do the screens show for `CC(C)(C)S(=O)(=O)/C(C#N)=N/Nc1ccc(C#N)cc1`?
DENV2 CPE rescue: -3.1; SIRT5 block: 5.8; S100A4 MyoIIA: -0.9

How did CCCCOC(=O)c1sc2nc(N3CCOCC3)c3c(c2c1N)CC(C)(C)OC3 do in these assays?
DENV2 CPE rescue: -3.5; PGC1a acetyl inh: -5.7; SIRT5 block: 24.0*; S100A4 MyoIIA: 4.9

Results for Cc1ccc(NC(=S)N2CCN(S(=O)(=O)c3ccc(C)cc3)CC2)cc1 ?
DENV2 CPE rescue: 26.6*; PGC1a acetyl inh: -2.6; C2C12 statin: 1.9; SIRT5 block: 1.1; S100A4 MyoIIA: -2.4

What do the screens show for `COc1ccc(OCC(=O)NNC(=O)c2c(-c3ccccc3Cl)noc2C)cc1`?
DENV2 CPE rescue: 1.1; PGC1a acetyl inh: 61.7*; C2C12 statin: 1.1; SIRT5 block: -2.4; S100A4 MyoIIA: 0.2

What do the screens show for `COc1ccc(CN2CC3(CN(C(=O)c4ccccc4)C3)c3c([nH]c4cc(OC)ccc34)[C@H]2CO)cc1`?
DENV2 CPE rescue: -4.0; PGC1a acetyl inh: 8.6; SIRT5 block: 1.2; S100A4 MyoIIA: 72.8*

How did C[C@@H]1CN([C@@H](C)CO)C(=O)c2cc(C3=CCCC3)cnc2O[C@H]1CN(C)C(=O)NC1CCCC1 do in these assays?
DENV2 CPE rescue: 31.3*; PGC1a acetyl inh: 2.8; C2C12 statin: -1.8; SIRT5 block: 3.6; S100A4 MyoIIA: 6.7

How did CC(C)NC(=O)Nc1ccc2c(c1)C(=O)N([C@H](C)CO)C[C@@H](C)[C@@H](CN(C)Cc1ccc(-c3ccccc3)cc1)O2 do in these assays?
DENV2 CPE rescue: 8.8; PGC1a acetyl inh: -7.6; C2C12 statin: -24.9; SIRT5 block: 15.5*; S100A4 MyoIIA: 1.3

What do the screens show for `C[C@@H]1CN([C@@H](C)CO)C(=O)c2cccc(NS(=O)(=O)c3ccccc3)c2O[C@@H]1CN(C)CC1CCCCC1`?
DENV2 CPE rescue: 24.4*; C2C12 statin: 8.3; SIRT5 block: 1.0; S100A4 MyoIIA: 9.5

How did COc1ccc2c3c([nH]c2c1)[C@@H](CO)N(C(=O)Nc1ccc(F)cc1)CC31CCN(Cc2cc(F)ccc2F)CC1 do in these assays?
DENV2 CPE rescue: 4.3; PGC1a acetyl inh: 29.6; SIRT5 block: 0.5; S100A4 MyoIIA: 0.5

Results for COC(=O)C[C@H]1CC[C@H]2[C@H](COc3ccc(NC(=O)Nc4cc(C)cc(C)c4)cc3C(=O)N2C)O1 ?
DENV2 CPE rescue: -0.5; C2C12 statin: -5.4; SIRT5 block: 5.8; S100A4 MyoIIA: 5.3
